Test results published in ChEMBL document CHEMBL5303300, “EUbOPEN Chemogenomics Library - Multiplex” (2023).
Where “and” joins values, the source holds several entries; their conditions need not be identical. Equal values may be shown once.

Test system: U2OS
Assay: Multiplex assay against U2OS
Format: toxicity, cell-based
Conditions: human, number of replicates 2
Method in brief: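 Live cells carried four stains from seeding: Hoechst33342, BioTracker Green Microtubule Cytoskeleton Dye, MitoTracker Red and Annexin V Alexa Fluor 680. They were imaged on a CQ1 microscope at 37°C and 5% CO2 after compound addition. Using CellPathfinder machine-learning gating, cells were split into Hoechst high-intensity objects or normal cells, normal cells into healthy, pyknosed or fragmented nuclei, and pyknosed cells into mitotic or apoptotic; tubulin, mitochondrial-mass and membrane-permeability phenotypes are per cents of healthy-nucleus cells.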

[1] = 12 h, 1 µM, compound concentration 1 uM
[2] = 12 h, 10 µM, compound concentration 10 uM
[3] = 24 h, 1 µM, compound concentration 1 uM
[4] = 24 h, 10 µM, compound concentration 10 uM
[5] = 48 h, 1 µM, compound concentration 1 uM
[6] = 48 h, 10 µM, compound concentration 10 uM

CN1CCCN(C(=O)c2cccc(-c3ccc(/C=C4/C(=O)Nc5ccc(Cl)cc54)o3)c2)CC1
Population Apoptotic (%) [1]: 64% and 66% | Population Fragmented Nuclei (%) [1]: 9% and 10% | Population Healthy Nuclei (%) [1]: 77% and 81% | Population Hoechst High Intensity Objects (%) [1]: 0% | Population Membrane Permeable-Phenotype (%) [1]: 0% | Population Mitochondria Different-Phenotype (%) [1]: 6% and 0% | Population Mitotic Cells (%) [1]: 35% and 33% | Population Normal (%) [1]: 100% | Population Pyknosed Nuclei (%) [1]: 13% and 8% | Population Tubulin-Different-Phenotype (%) [1]: 70% and 43% | Population Apoptotic (%) [2]: 91% and 64% | Population Healthy Nuclei (%) [2]: 18% and 30% | Population Hoechst High Intensity Objects (%) [2]: 0% and 10% | Population Normal (%) [2]: 99% and 89% | Population Pyknosed Nuclei (%) [2]: 68% and 26% | Population Tubulin-Different-Phenotype (%) [2]: 100% and 56% | Total Cell Count [2]: 142 and 58 | Population Apoptotic (%) [3]: 62% and 87% | Population Fragmented Nuclei (%) [3]: 7% and 8% | Population Healthy Nuclei (%) [3]: 73% | Population Hoechst High Intensity Objects (%) [3]: 0% | Population Membrane Permeable-Phenotype (%) [3]: 6% and 2% | Population Mitochondria Different-Phenotype (%) [3]: 3% and 5% | Population Normal (%) [3]: 100% | Population Pyknosed Nuclei (%) [3]: 19% and 18% | Population Tubulin-Different-Phenotype (%) [3]: 53% and 72% | Population Apoptotic (%) [4]: 95% and 57% | Population Hoechst High Intensity Objects (%) [4]: 0% and 15% | Population Normal (%) [4]: 99% and 85% | Population Pyknosed Nuclei (%) [4]: 89% and 41% | Population Tubulin-Different-Phenotype (%) [4]: 100% and 72% | Total Cell Count [4]: 136 and 60 | Population Apoptotic (%) [5]: 77% and 90% | Population Fragmented Nuclei (%) [5]: 10% | Population Healthy Nuclei (%) [5]: 65% and 61% | Population Hoechst High Intensity Objects (%) [5]: 0% | Population Membrane Permeable-Phenotype (%) [5]: 8% and 4% | Population Mitochondria Different-Phenotype (%) [5]: 0% and 1% | Population Mitotic Cells (%) [5]: 22% and 10% | Population Normal (%) [5]: 100% | Population Pyknosed Nuclei (%) [5]: 23% and 28% | Population Tubulin-Different-Phenotype (%) [5]: 52% and 80% | Total Cell Count [5]: 38 and 106 | Population Apoptotic (%) [6]: 96% and 62% | Population Healthy Nuclei (%) [6]: 22% and 27% | Population Hoechst High Intensity Objects (%) [6]: 0% and 14% | Population Normal (%) [6]: 100% and 85% | Population Pyknosed Nuclei (%) [6]: 73% and 29% | Population Tubulin-Different-Phenotype (%) [6]: 92% and 86% | Total Cell Count [6]: 127 and 64
